According to ChEMBL document CHEMBL3611973, “Synthesis and biological evaluation of a novel betulinic acid derivative as an inducer of apoptosis in human colon carcinoma cells (HT-29)” (Eur J Med Chem, 2015):
Activity calls are given as the source filed them. The calls are words filed in the database; no cut-off is given here.

How the values were obtained:
[1] = test system: HT-29; test: Induction of apoptosis in human HT-29 cells assessed as loss of mitochondrial membrane potential using JC-1 dye at IC50 after 12 hrs by flow cytometry (reference value: 1.75%); type: functional
[2] = test system: HT-29; test: Induction of apoptosis in human HT-29 cells assessed as late apoptotic cells using annexin V-FITC/propidium iodide staining at IC50 after 24 hrs by flow cytometry (reference value: 0.0%); type: functional
[3] = test system: Jurkat; test: Cytotoxic activity against human Jurkat cells assessed as cell growth inhibition after 48 hrs by MTT assay; type: functional, cell-based
Method in brief: (§1)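 Log-phase cells (1.25-2.5×10^4/100 µl; RPMI 1640, HepG2 in high-glucose DMEM, 10% FBS) given compound in DMSO (final <0.1%), 0-50 µM, 48 h, 37 °C, 5% CO2. MTT 4 h, DMSO solubilization, OD 540 nm minus background; viability relative to untreated; IC50 by graphical extrapolation, ≥3 experiments in duplicate.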

[4] = test system: HT-29; test: Induction of apoptosis in human HT-29 cells assessed as increase in caspase-9 activity at IC50 after 48 hrs by colorimetric assay; type: functional, cell-based
[5] = test system: PBMC; test: Cytotoxic activity against human PBMC cells assessed as cell growth inhibition after 48 hrs by MTT assay; type: cell-based; method in brief: as §1
[6] = test system: HT-29; test: Induction of apoptosis in human HT-29 cells assessed as late apoptotic cells using annexin V-FITC/propidium iodide staining at IC50 by flow cytometry; type: functional, cell-based; conditions: TDE = time-dependent effect
[7] = test system: HT-29; test: Induction of apoptosis in human HT-29 cells assessed as early apoptotic cells using annexin V-FITC/propidium iodide staining at IC50 after 24 hrs by flow cytometry (reference value: 0.1%); type: functional
[8] = test system: HT-29; test: Induction of apoptosis in human HT-29 cells assessed as reduction in Bcl2/Bax ratio at IC50 after 12 to 48 hrs by Western blotting; type: functional, cell-based
[9] = test system: HT-29; test: Induction of apoptosis in human HT-29 cells assessed as cleavage of PARP at IC50 after 24 to 48 hrs by Western blotting; type: functional, cell-based
[10] = test system: HT-29; test: Induction of apoptosis in human HT-29 cells assessed as loss of mitochondrial membrane potential using JC-1 dye at IC50 after 48 hrs by flow cytometry (reference value: 1.75%); type: functional
[11] = test system: HT-29; test: Cytotoxic activity against human HT-29 cells assessed as cell growth inhibition after 48 hrs by MTT assay; type: functional, cell-based; conditions: HT-29, 48 h; method in brief: as §1
[12] = test system: HT-29; test: Induction of apoptosis in human HT-29 cells assessed as loss of mitochondrial membrane potential using JC-1 dye at IC50 after 24 hrs by flow cytometry (reference value: 1.75%); type: functional
[13] = test system: HT-29; test: Induction of apoptosis in human HT-29 cells assessed as early apoptotic cells using annexin V-FITC/propidium iodide staining at IC50 after 12 hrs by flow cytometry (reference value: 0.1%); type: functional
[14] = test system: HT-29; test: Induction of apoptosis in human HT-29 cells assessed as late apoptotic cells using annexin V-FITC/propidium iodide staining at IC50 after 48 hrs by flow cytometry (reference value: 0.0%); type: functional
[15] = test system: HT-29; test: Induction of apoptosis in human HT-29 cells assessed as membrane blebbing using Hoechst 33258 dye at IC50 after 48 hrs by confocal microscopic analysis; type: functional, cell-based
Method in brief: (§2)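 HT-29 (2.5×10^5 cells/ml) treated 48 h at 37 °C, 5% CO2, washed, fixed in 4% paraformaldehyde (4 °C, 30 min), stained with Hoechst 33258 (5 µg/ml final, 37 °C, 30 min, dark), mounted in 50% glycerol on poly-L-lysine slides; confocal imaging at 100×.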

[16] = test system: HepG2; test: Cytotoxic activity against human HepG2 cells assessed as cell growth inhibition after 48 hrs by MTT assay; type: functional, cell-based; conditions: HepG2, 48 h; method in brief: as §1
[17] = test system: HT-29; test: Induction of apoptosis in human HT-29 cells assessed as increase in caspase-3 activity at IC50 after 48 hrs by colorimetric assay; type: functional, cell-based
[18] = test system: Calf thymus DNA; test: Binding affinity to calf thymus DNA assessed as conformational change at 50 uM after 2 hrs by circular dichroism analysis; type: nucleic-acid assay; conditions: Bos taurus
Method in brief: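 CT-DNA (500 μg/mL) incubated alone or with 50 μM compound for 2 h at 37 °C in 50 mM Tris-HCl/NaCl buffer; CD spectra recorded for conformation, with the positive band at 275 nm and the negative band at 245 nm (B-form) monitored.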

[19] = test system: HT-29; test: Induction of apoptosis in human HT-29 cells assessed as ROS generation measured up to 15 mins by FACS analysis; type: functional, cell-based
Method in brief: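 HT-29 (2.5×10^5/ml) exposed 0-2 h, washed, loaded with CM-H2DCFDA (5 μM in PBS) 30 min at 37 °C in the dark. DCF read by flow cytometry (ex 488/em 530 nm) on FSC/SSC-gated viable cells; mean fluorescence intensity, three independent experiments.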

[20] = test system: HT-29; test: Induction of apoptosis in human HT-29 cells assessed as early apoptotic cells using annexin V-FITC/propidium iodide staining at IC50 after 48 hrs by flow cytometry (reference value: 0.1%); type: functional
[21] = test system: Calf thymus DNA; test: Binding affinity to calf thymus DNA up to 2 hrs by absorption spectroscopy analysis; type: nucleic-acid assay; conditions: Bos taurus
Method in brief: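 Compound stock in 60% ethanol/50 mM Tris-HCl/NaCl (pH 7.5), diluted in buffer, actual concentration set by molar extinction coefficient. CT-DNA held at 50 μg/ml (legend: 100 μg/mL) with varied compound, 37 °C, 2 h; UV-vis scanned 200-400 nm. θ from 260 nm absorbance; Kb as the reciprocal of ligand concentration at half-saturation of the isotherm.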

[22] = test system: HT-29; test: Induction of apoptosis in human HT-29 cells assessed as early apoptotic cells using annexin V-FITC/propidium iodide staining at IC50 by flow cytometry; type: functional, cell-based; conditions: TDE = time-dependent effect
[23] = test system: HT-29; test: Induction of apoptosis in human HT-29 cells assessed as chromatin condensation using Hoechst 33258 dye at IC50 after 48 hrs by confocal microscopic analysis; type: functional, cell-based; method in brief: as §2
[24] = test system: HT-29; test: Induction of apoptosis in human HT-29 cells assessed as late apoptotic cells using annexin V-FITC/propidium iodide staining at IC50 after 12 hrs by flow cytometry (reference value: 0.0%); type: functional
[25] = test system: HT-29; test: Induction of apoptosis in human HT-29 cells assessed as increase in caspase-8 activity at IC50 after 48 hrs by colorimetric assay; type: functional, cell-based
[26] = test system: U-937; test: Cytotoxic activity against human U937 cells assessed as cell growth inhibition after 48 hrs by MTT assay; type: functional, cell-based; conditions: U-937, 48 h; method in brief: as §1
[27] = test system: HT-29; test: Induction of apoptosis in human HT-29 cells assessed as apoptotic bodies using Hoechst 33258 dye at IC50 after 48 hrs by confocal microscopic analysis; type: functional, cell-based; method in brief: as §2
[28] = test system: MCF7; test: Cytotoxic activity against human MCF7 cells assessed as cell growth inhibition after 48 hrs by MTT assay; type: functional, cell-based; conditions: MCF7, 48 h; method in brief: as §1
[29] = test system: HT-29; test: Cytotoxicity against human HT-29 cells assessed as cell viability after 48 hrs by MTT assay in presence of NAC; type: functional, cell-based; conditions: HT-29, 48 h
Method in brief: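 HT-29 cells pre-incubated with 2.5 mM N-acetyl cysteine for 3 h, then exposed to compound and assayed for viability by MTT.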

[30] = test system: HT-29; test: Induction of apoptosis in human HT-29 cells assessed as fragmentation using Hoechst 33258 dye at IC50 after 48 hrs by confocal microscopic analysis; type: functional, cell-based; method in brief: as §2

C=C(C)[C@@H]1CC[C@]2(C(=O)O)CC[C@]3(C)[C@H](CC[C@@H]4[C@@]5(C)CC[C@H](OC(=O)Cn6cc(CO)nn6)C(C)(C)[C@@H]5CC[C@]43C)[C@@H]12
Activity [1]: 16.5% | Activity [2]: 3.2% | IC50 [3]: 41.4 µM | Activity [4]: Active | IC50 [5]: > 50 µM | Activity [6]: tde | Activity [7]: 17.1% | Activity [8]: Active | Activity [9]: Active | Activity [10]: 51.4% | IC50 [11]: 14.9 µM | Activity [12]: 30.5% | Activity [13]: 14.1% | Activity [14]: 4.6% | Activity [15]: Active | IC50 [16]: > 50 µM | Activity [17]: Active | Activity [18]: inactive | Activity [19]: Active | Activity [20]: 25.2% | K [21]: 8.38 ×10⁴ /M | Activity [22]: tde | Activity [23]: Active | Activity [24]: 2% | Activity [25]: inactive | IC50 [26]: > 50 µM | Activity [27]: Active | IC50 [28]: > 50 µM | IC50 [29]: 30.4 µM | Activity [30]: Active
